Sampled rows, rich in hits. Any-hit rate of the full collection: about 2.2%.
Runt-SMMHC FRET = Runt domain-CBFb-SMMHC interaction inhibition | Cerulean-Runt/Venus-CBFb-SMMHC FRET ratio 530/480, 1 h | inhibition, % at 20 µM | 220,000 tested, 0.74% active;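 active = mean inhibition across duplicate retests at 20 µM reaching about 50%, limit read from the data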;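 also: inhibitors lower the FRET ratio by blocking Runt binding to CBFb-SMMHC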
Target sequence (Q01196 whole entry, looked up, the tested form may be a part): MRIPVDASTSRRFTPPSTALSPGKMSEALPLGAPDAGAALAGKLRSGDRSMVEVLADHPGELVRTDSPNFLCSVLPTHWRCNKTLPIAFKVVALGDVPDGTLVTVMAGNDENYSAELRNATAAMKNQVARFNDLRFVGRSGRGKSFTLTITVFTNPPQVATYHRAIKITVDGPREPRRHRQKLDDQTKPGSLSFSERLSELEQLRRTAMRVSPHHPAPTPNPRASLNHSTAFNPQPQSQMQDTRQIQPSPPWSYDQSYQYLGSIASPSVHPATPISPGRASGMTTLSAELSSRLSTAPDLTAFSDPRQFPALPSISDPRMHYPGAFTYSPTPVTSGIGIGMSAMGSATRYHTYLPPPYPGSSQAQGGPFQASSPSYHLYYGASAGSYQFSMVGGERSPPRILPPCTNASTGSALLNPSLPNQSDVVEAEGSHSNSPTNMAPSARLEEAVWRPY
Target sequence (Q13951 whole entry, looked up, the tested form may be a part): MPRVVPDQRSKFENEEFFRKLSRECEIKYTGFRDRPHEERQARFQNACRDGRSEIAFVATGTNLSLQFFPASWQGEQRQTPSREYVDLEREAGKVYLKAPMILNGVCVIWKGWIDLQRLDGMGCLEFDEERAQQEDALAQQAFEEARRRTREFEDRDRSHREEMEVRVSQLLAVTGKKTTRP
Hck-Nef inh = blocks Nef-activated human Hck kinase; Recombinant Hck-YEEI plus Nef, Z-Lyte FRET kinase assay; inhibition, % at 20 µM; AID 463187; 220,000 tested, 0.68% active; P08631;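 active = Hck-Nef kinase inhibition above about 50%, limit read from the data; inactive = inhibition below that limit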
Tb hexokinase = T. brucei hexokinase 1 inhibition | recombinant TbHK1, G6PDH-coupled NADH A340 | inhibition, % at 10 µM | 220,000 tested, 0.11% active;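 active = inhibition of 50% or more in the single-dose primary screen; inactive = inhibition below 50%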
Runt-CBFb FRET = inhibitors of human RUNX1 Runt domain binding to CBFb. Q01196+Q13951. Cerulean-Runt/Venus-CBFb FRET ratio 530/480, 1 h. inhibition, % at 20 µM. 220,000 tested, 0.46% active. AID 1496;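 active = inhibition over about 50% at 20 µM in the single-dose screen, limit read from the data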
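test system = Cerulean-tagged RUNX1 Runt domain (FRET donor) fusion protein | reagent = Venus-CBFb binding partner, 100 nM | incubation = protein complex preformed 1 h, compound exposure 1 h, room temperature, dark | detection = FRET fluorescence | read-out basis = loss of energy transfer signal | controls = 5 µM unlabeled CBFb as full-inhibition high control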
RanGTP-Imp inh = inhibitors of RanGTP-importin-beta interaction, primary screen, biochemical, FRET, CFP-Ran, YFP-importin-beta, homogeneous | inhibition, % (no concentration beside the values) | AID 2216 | 300,000 tested, 1.1% active | cell-free CFP-Ran/YFP-importin-beta FRET ratio;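 active = more than half of the replicate wells show a fall in the fluorescence ratio signal beyond about 16%, limit read from the data, passing the limit was not always enough; inconclusive = exactly half of the replicate wells pass the set limit; inactive = fewer than half of replicates pass the limit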
14-3-3 Bad PPI = disrupts binding of bovine 14-3-3 zeta to phospho-Bad peptide; P63103; TR-FRET 14-3-3zeta/Dy647-pBad peptide displacement, 1 h; inhibition, % at 21.7 µM; 220,000 tested, 0.71% active; AID 781;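 active = inhibition above about 70%, limit read from the data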
Hits are given with their value; n = inactive; u = inconclusive; x = no result given.

SMILES	Runt-SMMHC FRET	Hck-Nef inh	Tb hexokinase	Runt-CBFb FRET	RanGTP-Imp inh	14-3-3 Bad PPI
Cc1cccn2c(=O)c3cc(C(=O)NCCN4CCOCC4)c(=N)n(CCN4CCOCC4)c3nc12	x	x	x	x	128	x
CCOC(=O)COc1ccc2c(C#N)c3ccccn3c2c1	92	n	n	n	n	n
O=c1oc2c(O)cccc2cc1-c1nc2ccccc2[nH]1	x	x	x	x	132.6	x
Oc1oc(-c2ccccc2)nc1C=Nc1cccc2ccccc12	n	n	n	n	27	n
O=C(Nc1cccc(-c2nc3ccccc3s2)c1)c1cc(=O)c2ccccc2o1	n	53	n	n	n	n
CCCCC(CC)Cn1c(N)c(C#N)c2nc3ccccc3nc21 (stereo not given)	101	n	n	n	49	n
CN1CCN(CCCNC(=O)c2ccc(/C=C3/Sc4ccccc4N(Cc4cccc(Cl)c4)C3=O)cc2)CC1	n	n	n	n	n	77
N=c1c(C(=O)NCc2ccccc2)cc2c(=O)n3ccccc3nc2n1CCCN1CCOCC1	n	x	x	58	x	x
COc1cccc(CN2C(=O)c3cccc(N)c3C2=O)c1	73	n	n	n	u	n
CN1CCc2nc(NC(=O)c3cccc(OC(F)F)c3)sc2C1	69	n	n	n	19	n
CC(C)Cn1c(N)c(C(=O)NCCN2CCOCC2)c2nc3ccccc3nc21	95	n	n	n	94	n
CCN(CC)c1ccc2c(C)c(-c3ccc(N)cc3)c(=O)oc2c1	64	n	n	n	136	n
Cc1ccccc1-n1ncc2c1CC(C)(C)CC2NC(=O)CCN1CCCCC1=O (stereo not given)	x	x	x	x	n	x
Cc1cc(C)c(S(=O)(=O)N(C)CC(=O)N2CCCCC2)c(C)c1	n	n	n	n	n	n
CCc1nnc(NC(=O)CSc2nnc(-c3ccc(NS(=O)(=O)c4ccccc4)cc3)o2)s1	n	n	n	n	n	n
CCc1cc(OCCCCNCc2ccccc2)ccc1Cl	n	n	n	n	n	n
O=C(N(c1ccccc1)c1ccccc1)N(c1ccccc1)c1ccccc1	n	n	n	n	n	n
CCC(=O)Nc1nn(CC(C)C)c2nc3ccc(C)cc3cc12	x	x	x	x	24	x
Cc1ccc(-c2nnn(CC(=O)N(c3cnc4ccccc4c3)C(C(=O)NC3CCCC3)c3ccncc3)n2)o1 (stereo not given)	n	n	n	n	n	n
O=c1[nH]c(Nc2ccccc2Cl)cc2ccccc12	x	x	x	x	39	x
CCCCNC(=O)CCC(=O)Nc1ccc2nc(N3CCCCC3)cc(C)c2c1	n	69.1	n	n	n	n
O=C(Nc1ccccc1C(=O)Nc1ccncc1)c1ccccc1	x	x	x	x	n	x
COc1ccc(/C=C(/NC(=O)c2ccccc2Cl)C(=O)O)cc1	n	n	n	n	u	n
O=C1c2cnc3ncnn3c2CC2c3ccccc3CCN12 (stereo not given)	n	n	n	n	n	n
CC(=O)N1CCN(CC(=O)Nc2c(Cl)cccc2Cl)CC1	n	n	n	n	n	76
SMILES	Runt-SMMHC FRET	Hck-Nef inh	Tb hexokinase	Runt-CBFb FRET	RanGTP-Imp inh	14-3-3 Bad PPI
CC(=O)c1csc(Nc2ccccc2Cl)n1	n	n	n	n	n	90
N#C/C(=C/c1cn[nH]c1-c1ccc(Br)cc1)C(=O)O	n	n	n	x	n	n
CCCCN(CCCC)c1nc2ccccc2nc1C(C#N)C(=O)NCCCOC (stereo not given)	n	n	n	n	32	n
CCc1c(C)sc(NC(=O)Cc2ccccc2OC)c1C(=O)N1CCOCC1	x	x	x	x	n	x
CCOc1ccc(NC(=S)NNC(=S)Nc2cccc(C(F)(F)F)c2)cc1	n	n	n	n	22	n
CC1=C(C(=O)OC(C)C)C(c2ccccc2Cl)CC(=O)N1 (stereo not given)	n	n	n	n	n	80.0
CCOCCCNC(=S)NCCCNc1nc2c(C)c(C)ccc2cc1C#N	n	n	n	n	x	n
COc1cc2ccc(=O)oc2c(O[C@@H]2O[C@H](CO)[C@@H](O)[C@H](O)[C@H]2O)c1O	x	x	x	x	119	x
CCN(CC)Cc1cc(C(=O)O)c(-c2ccccc2)o1	n	n	n	n	n	n
CC(C)(C)C1CCc2c(sc3c2C(=O)NC(c2ccco2)N3)C1 (stereo not given)	n	n	n	n	n	n
CO/N=C1\CCn2c1c(C)c1ccccc12	n	n	n	n	n	71.5
CCN1CCS/C1=C/C=C/C1=[N+](CC)CCS1	120.5	n	n	139.6	n	n
CCC(NC(=O)c1ccc2nc(Cc3ccc(OC)cc3)oc2c1)c1ccncc1 (stereo not given)	x	x	x	x	n	x
COc1ccc(-c2ncc(CN3CCC(CO)(Cc4cccc(OC)c4)CC3)cn2)cc1	n	n	n	n	82	n
O=C(NNc1c(Cl)cccc1Cl)c1cccs1	n	n	n	n	n	91.3
CN(C)CCN1C(=O)C(O)=C(C(=O)c2cc3ccccc3o2)C1c1ccccn1 (stereo not given)	n	n	n	n	25.5	n
COc1ccc(C(=O)N2CCN(C3CCN(Cc4ccccc4)CC3)CC2)cc1OC	n	n	n	n	n	n
O=C(Nc1ccc(N2CCOCC2)c(F)c1)c1cccs1	x	x	x	x	16	x
O=C(NNc1cc(N2CCOCC2)nc(N2CCOCC2)n1)C12CC3CC(CC(C3)C1)C2	n	n	n	n	57	n
COCCN1C(=O)N[C@@H](c2ccco2)C(C(C)=O)=C1C	n	n	n	n	n	n
CCN(CC)CCN1C(=O)C(O)=C(C(=O)c2ccco2)C1c1ccccn1 (stereo not given)	n	n	n	n	59.4	n
O[C@@H](CNC[C@H](O)c1ccccc1)c1ccccc1	n	n	n	n	n	n
CCCCNC(=O)C1CCN(C/C(C)=C/c2ccccc2)CC1	n	n	n	n	n	70.9
Cc1onc(-c2ccccc2)c1C(=O)Nc1sc2c(c1C(N)=O)CCC2	n	n	n	n	51	n
CC(CC(F)(F)F)N1CCC(n2nccc2NC(=O)CCCc2ccccc2)CC1 (stereo not given)	x	x	x	x	57	x
Cc1c(C(=O)N2CCCC2)c(S(=O)(=O)N2CCN(c3ccccc3F)CC2)c(C)n1C	x	x	x	x	n	x
Cc1cccc(/C(N)=N/OC(=O)N2CCOCC2)c1	n	n	n	n	n	n
N#C/C(=C/c1ccc(-c2cc(C(=O)O)cc(C(=O)O)c2)o1)c1nc2ccccc2s1	69	n	n	85	n	n
